Source: publication PMC4010123 (Neuron, 2014)
Entries after “also recorded” stand apart in the source; their conditions may differ.

Experiments:
[1] = tested on: total NR2B; experiment: Total NR2B levels in hippocampal slices; assay type: cell-based, mouse; conditions: acute hippocampal slices, NMDA 50 or 100 μM, 15 min
In short: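 Acute mouse hippocampal slices were exposed to NMDA (50 or 100 μM, 15 min) in Mg2+-free Krebs buffer. Lysates were prepared with protease and phosphatase inhibitors and immunoblotted for total NR2B.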

[2] = tested on: Ser1116 of NR2B phosphorylated by Cdk5; experiment: P-S1116 NR2B in acute hippocampal slices; assay type: cell-based, mouse
[3] = tested on: hippocampal CA3-CA1 pathway (fEPSP); experiment: Extracellular field recordings, CA3-CA1 fEPSP slope in hippocampal slices; assay type: cell-based, mouse; conditions: for fEPSP slope, effect of NR2B siP in presence of Ro 25–6981: Ro 25–6981 3 μM, added 10 min before Pen siP (2 μM, 30 min)
In short: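 Hippocampal slices were used; wild-type slices came from 3-month-old C57BL/6 mice. CA1 fEPSPs were evoked by bipolar Schaffer collateral stimulation (0.1 ms pulses at 0.033 Hz) at the intensity giving 50% of maximal slope. After a stable baseline, Pen-tagged test or control peptide was perfused for 30 min. Where used, Ro 25–6981 (3 μM) perfusion began 10 min before peptide. Read-out: percent change from baseline fEPSP slope.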

[4] = tested on: NR2B; conditions: infusion into dorsal hippocampus; ref Zhang et al., 2008; cited from earlier work
[5] = tested on: NMDAR / NR2B component of NMDAR-EPSC; experiment: Whole-cell voltage-clamp NMDAR-EPSC, CA1 pyramidal neurons in hippocampal slices; assay type: cell-based, mouse
In short: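 Acute mouse hippocampal slices were pretreated with vehicle or Cdk5 inhibitor. Whole-cell voltage-clamp recordings of synaptically evoked NMDAR-EPSCs were made from CA1 pyramidal neurons, first without and then with the NR2B blocker ifenprodil. The ifenprodil-sensitive part was taken as the NR2B component; decay kinetics were also measured.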

[6] = tested on: NR2B-Cdk5 interaction; experiment: Pull-down of Cdk5 by recombinant GST-tagged NR2B in vitro; assay type: binding; conditions: n = 3
[7] = tested on: NR2B; experiment: Cell surface biotinylation of NR2B in hippocampal slices; assay type: cell-based, mouse; conditions: n = 4
[8] = tested on: Cdk5 (substrate recombinant NR2B, Ser1116); experiment: In vitro phosphorylation of Ser1116 NR2B by Cdk5; assay type: biochemical; conditions: immunoblot
[9] = tested on: NR2B; experiment: NR2B cell surface expression in siP-infused hippocampal area CA1; assay type: in vivo; conditions: rat CA1, NR2B siP vs scramble control; 4 pooled tissue punches
In short: (§1)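 Sprague-Dawley rats received continuous bilateral dorsal hippocampal infusion of test or scrambled peptide by osmotic pump. Epifluorescent CA1 tissue punches were immunoblotted, with protease and phosphatase inhibitors present. P-S1116 was expressed as the P-S1116/total NR2B ratio. Cell surface NR2B was measured from 4 pooled punches per condition.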

[10] = tested on: rats; experiment: Nociception, pain threshold and motor reflexes; assay type: in vivo, rat; conditions: chronic infusion (Figure S4B and C)
In short: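 Rats received continuous bilateral infusion of the test peptide or a scrambled control into dorsal hippocampus by mini-osmotic pump, starting 24 h before fear conditioning. Nociception was scored as the foot-shock threshold that elicits flinching, jumping and vocalizing in the conditioning box; a tail flick test was also used. Scoring was blind. Data are mean ± SEM.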

[11] = tested on: mice; experiment: Fear conditioning in mice, acute infusion into dorsal hippocampus; assay type: in vivo, mouse
[12] = tested on: NMDAR/AMPAR EPSC; experiment: NMDA/AMPA EPSC ratio in cortical slices; assay type: cell-based; conditions: cortical slices (pyramidal neurons), NR2B siP vs scrambled control; n = 12–16
[13] = tested on: Ser1116 of NR2B; experiment: P-S1116 NR2B in CA1 after siP infusion and fear conditioning; assay type: in vivo; conditions: NR2B siP infusion (Figure S5A)
In short: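 Test peptide or control peptide was infused into dorsal hippocampus before fear conditioning. Animals were killed 1 h after training, and CA1 lysates were prepared with protease and phosphatase inhibitors. P-S1116 and total NR2B were measured by quantitative immunoblot and reported as the P-S1116/total NR2B ratio. Data are mean ± SEM.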

[14] = tested on: NR2B or Cdk5; experiment: NR2B and Cdk5 expression levels in hippocampal slices; assay type: cell-based, mouse; conditions: NR2B siP
In short: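 Mouse hippocampal slices treated in Mg2+-free Krebs buffer with the test peptide (0–100 μM, 0–180 min) or a scrambled control peptide. NR2B–Cdk5 association was assessed by co-immunoprecipitation using 4 pooled slices per sample. NR2B and Cdk5 levels were immunoblotted, with loading shown.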

[15] = tested on: Sprague-Dawley rats; experiment: Fear conditioning in rats, chronic infusion into dorsal hippocampus; assay type: in vivo, rat; conditions: for conditioned fear response at 96 h: extinction trial, both groups (siP and scrambled) (Figure S4E)
In short: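 Two-month-old Sprague-Dawley rats received continuous bilateral dorsal hippocampal infusion by mini-osmotic pump, starting 24 h before training. Training: 2 min exploration, then a 30 s tone (90 dB, 10 kHz) co-terminating with a foot shock (2 s, 0.7 mA); 2 min more in the box. Context tests: 5 min at 24, 48, 72 and 96 h. Tone recall at 27 h in a novel vanilla context (3 min, then 3 min tone). Freezing was time-sampled every 5 s, blind. After extinction and pump expiry, rats were retrained (0.7 mA) and context-tested 24 h later.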

[16] = tested on: Cdk5 (substrate inhibitor-1); experiment: In vitro phosphorylation of inhibitor-1 by Cdk5; assay type: biochemical; conditions: Figure S3A
[17] = tested on: GFP-NR2B; experiment: Cell surface GFP-NR2B in dendrites of cultured hippocampal neurons; assay type: cell-based, rat; conditions: NR2B siP 2 μM, 30 min, vs control peptide (S1116A); n = 49–64 cells
[18] = tested on: Thr75 DARPP-32 (Cdk5 substrate); experiment: phospho-Thr75 DARPP-32 in acute brain slices; assay type: cell-based, mouse; conditions: acute striatal slices, NR2B siP (Figure S3C and D)
In short: (§2)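 Acute mouse striatal slices were treated in Mg2+-free Krebs buffer with polyarginine (R7)-tagged test peptide (0–100 μM, 0–180 min). Lysates were prepared with protease and phosphatase inhibitors and immunoblotted. For NR2B, P-S1116 was expressed as the P-S1116/total NR2B ratio; for DARPP-32, phospho-Thr75 was probed with total DARPP-32.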

[19] = tested on: Cdk5-NR2B protein-protein interaction; experiment: Co-immunoprecipitation of Cdk5 and NR2B from hippocampal slices; assay type: cell-based, mouse; conditions: 4 pooled slices per sample
In short: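 Acute mouse hippocampal slices were treated in Mg2+-free Krebs buffer with test peptide, scrambled peptide or Cdk5 inhibitor. Four slices were pooled per sample for NR2B–Cdk5 co-immunoprecipitation and immunoblotting, with Cdk5 input shown.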

[20] = tested on: NR2B component of NMDAR EPSC; experiment: Ifenprodil-sensitive NR2B component of NMDAR EPSC in slices; assay type: cell-based; conditions: slices incubated with NR2B siP vs scramble control; n = 6–7
[21] = tested on: Ser1116 of NR2B phosphorylated by Cdk5; experiment: P-S1116 NR2B in acute striatal slices; assay type: cell-based; conditions: acute mouse striatal slices, NR2B siP (Figure S3C and D)
In short: as §2

[22] = tested on: Ser1116 of NR2B; experiment: P-S1116 in siP-infused hippocampal area CA1; assay type: in vivo; conditions: rat CA1, NR2B siP vs scramble control; n = 4
In short: as §1

[23] = slices from Cdk5 cKO mice, NR2B siP 2 μM, 30 min, n = 3

## CN[C@H](CC(=O)O)C(=O)O [NMDA, N-methyl-D-aspartate]
[1]
  total NR2B levels: reduced total NR2B levels
[2]; acute hippocampal slices, NMDA 50 or 100 μM, 15 min, n = 4
  P-S1116 normalized to total NR2B: dose-dependently attenuated P-S1116

## C[C@@H](CN1CCC(Cc2ccccc2)CC1)[C@@H](O)c1ccc(O)cc1 [Ro25–6981]
[3]; n = 3
  fEPSP slope, effect of NR2B siP in presence of Ro 25–6981: blocked
[4]
  contextual fear learning: impair contextual fear learning
  locomotor or anxiety-related behavior: but not locomotor or anxiety-related behavior

## CC(C(O)c1ccc(O)cc1)N1CCC(Cc2ccccc2)CC1 (stereo not shown) [ifenprodil]
[5]; controls (vehicle), n = 6–7
  reduction of NMDAR-EPSC by ifenprodil in control slices: 20%
[5]; slices treated with CP681301, n = 6–7
  reduction of NMDAR-EPSC by ifenprodil in CP681301-treated slices: 33%
[4]
  contextual fear learning: impair contextual fear learning
  locomotor or anxiety-related behavior: but not locomotor or anxiety-related behavior

## C=C1[C@@H](O)[C@@H]2O[C@]3(CC[C@H](/C=C/[C@@H](C)[C@@H]4CC(C)=C[C@@]5(O[C@H](C[C@@](C)(O)C(=O)O)CC[C@H]5O)O4)O3)CC[C@H]2O[C@@H]1[C@@H](O)C[C@H](C)[C@H]1O[C@@]2(CCCCO2)CC[C@H]1C [okadaic acid]
[2]; hippocampal slices, PP2A/PP1 inhibitor okadaic acid + NMDA (Figure S2C)
  ability of NMDA to reduce P-S1116 in presence of okadaic acid: attenuated

## RRPPRSPDHKRYFRDKE [NR2B siP]
[6]
  block of pull-down of Cdk5 by GST-tagged NR2B: most potently blocked the pull-down of Cdk5; also recorded: dose-dependently disrupts NR2B-Cdk5 binding in vitro
[7]; NR2B siP 1 h, 100 μM
  NR2B cell surface levels, increase, siP: 3.3 fold
[7]; NR2B siP or Scramble 1 h, 100 μM, or CP681301 1 h, 50 μM
  NR2B cell surface levels: increased
[8]
  in vitro phosphorylation of Ser1116 NR2B by Cdk5: dose-dependently inhibits
[9]
  NR2B cell surface expression: increases NR2B cell surface expression
[10]
  nociception, pain threshold, or motor reflexes: neither NR2B siP, nor scrambled control affected nociception, pain threshold, or motor reflexes
[11]; 3 month-old mice, acute infusion
  freezing levels in context test, acute compared with chronic infusion: comparable to the levels observed with chronic infusion
[11]; 3 month-old mice, acute infusion 90 min prior to conditioning, n = 6–10
  freezing in the tone test: not freezing to tone; also recorded: did not reveal any significant changes
[11]; 14 month-old mice, acute infusion 90 min prior to training, vs control peptide or non-infused cannulated controls (Figure S5B)
  contextual fear memory, increase, aged mice: 1.7 fold
[12]
  NMDA/AMPA EPSC ratio, increase: 1.8 fold
[3]; n = 3
  fEPSP slope, effect of NR2B siP in presence of Ro 25–6981: did not show a significant effect
[3]; hippocampal slices, after washout of NR2B siP (Pen siP), vs control peptide
  fEPSP slope, steady state after washout, relative to control treated slices: 1.6 fold
[3]; [23]
  fEPSP slope in Cdk5 cKO, effect: almost absent in Cdk5 cKO mice
  fEPSP slope in Cdk5 cKO, increase: 1.2 fold
[13]
  P-S1116 NR2B in CA1 one hour post-training: decreased P-S1116 NR2B in CA1 one hour post-training
[14]
  levels of NR2B or Cdk5 expression: did not alter levels of NR2B or Cdk5 expression
[15]; rats, 48 and 72 h after initial training (Figure S4D and E)
  contextual memory enhancement during extinction trials: contextual memory enhancement persisted
[15]; rats, chronic infusion, 27 h after conditioning
  tone-induced freezing: no effect
[15]; rats
  conditioned fear response at 96 h: extinguished by 96 h for both groups
[15]; rats, re-trained after extinction and expiration of pump (Figure S4F)
  contextual fear memory 24 h after re-training: increased
[15]; two-month-old rats, chronic infusion, n = 20
  contextual fear memory: improved contextual fear memory
[16]
  in vitro phosphorylation of inhibitor-1: did not inhibit
[17]
  cell surface GFP-NR2B levels, increase, siP: 1.5 fold
[18]
  phosphorylation state of Thr75 DARPP-32: no effect
[19]
  Cdk5-NR2B co-immunoprecipitation / interaction: disrupts NR2B-Cdk5 interaction; also recorded: effectively blocked subsequent co-immunoprecipitation of Cdk5 and NR2B
[20]
  ifenprodil-sensitive NR2B component of NMDAR EPSC, increase: 1.5 fold
[21]
  P-S1116 in striatal slices: time-dependently reduced P-S1116
[22]
  P-S1116 in infused region: reduces P-S1116

## RRRSYFHKEDRPPRDK [scrambled, reference compound]
[8]
  in vitro phosphorylation of Ser1116 NR2B by Cdk5: did not attenuate Ser1116 phosphorylation in vitro
[8]; listed as scramble
  in vitro phosphorylation of Ser1116 NR2B by Cdk5: no effect
[10]
  nociception, pain threshold, or motor reflexes: neither NR2B siP, nor scrambled control affected nociception, pain threshold, or motor reflexes
[15]; rats
  conditioned fear response at 96 h: extinguished by 96 h for both groups
[19]
  Cdk5-NR2B co-immunoprecipitation / interaction: did not affect Cdk5-NR2B interactions
